# Experimental data from ChEMBL document CHEMBL5055631, “Antitumor properties of novel sesquiterpene lactone analogs as NFκB inhibitors that bind to the IKKβ ubiquitin-like domain (ULD)” (Eur J Med Chem, 2021).
# Tests used:
# Format in all cases: functional
# HCC 2998 = test: Anticancer activity against human HCC 2998 cells assessed as cell growth inhibition incubated for 48 hrs by SRB method
# Outline: (§1)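 NCI-60 panel (DTP). Cells in RPMI 1640 with 5% FBS, 2 mM L-glutamine, seeded at 5,000–40,000 per well by doubling time and preincubated 24 h at 37 °C, 5% CO2. Time-zero plates TCA-fixed. DMSO stocks diluted in medium with gentamicin, tested at 100 μM, 10 μM, 1 μM, 0.1 μM and 10 nM for 48 h. Cells fixed with cold TCA, stained with SRB, absorbance read at 515 nm.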
# HOP-62 = test: Anticancer activity against human HOP-62 cells assessed as cell growth inhibition incubated for 48 hrs by SRB method; outline: as §1
# T47D = test: Anticancer activity against human T47D cells assessed as cell growth inhibition incubated for 48 hrs by SRB method; outline: as §1
# SNB-19 = test: Anticancer activity against human SNB-19 cells assessed as cell growth inhibition incubated for 48 hrs by SRB method; outline: as §1
# EKVX = test: Anticancer activity against human EKVX cells assessed as cell growth inhibition incubated for 48 hrs by SRB method; outline: as §1
# U-251 = test: Anticancer activity against human U-251 cells assessed as cell growth inhibition incubated for 48 hrs by SRB method
# Outline: (§2)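 NCI-60 panel, SRB assay. Cells grown in RPMI 1640 with 5% FBS and 2 mM L-glutamine, seeded at 5,000–40,000 cells/well depending on doubling time, and preincubated 24 h at 37 °C with 5% CO2. Time-zero plates were TCA-fixed. Compounds came from DMSO stocks and were tested at 100 μM, 10 μM, 1 μM, 0.1 μM and 10 nM for 48 h. Cells were fixed with cold TCA and stained with 0.4% SRB, and the dye was solubilized in 10 mM Tris base with A515 read.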
# NCI/ADR-RES = test: Anticancer activity against human NCI/ADR-RES cells assessed as cell growth inhibition incubated for 48 hrs by SRB method; outline: as §1
# OVCAR-8 = test: Anticancer activity against human OVCAR-8 cells assessed as cell growth inhibition incubated for 48 hrs by SRB method; outline: as §1
# Malme-3M = test: Anticancer activity against human MALME-3M cells assessed as cell growth inhibition incubated for 48 hrs by SRB method
# DU-145 = test: Anticancer activity against human DU-145 cells assessed as cell growth inhibition incubated for 48 hrs by SRB method; outline: as §1
# SW-620 = test: Anticancer activity against human SW-620 cells assessed as cell growth inhibition incubated for 48 hrs by SRB method
# NCI-H23 = test: Anticancer activity against human NCI-H23 cells assessed as cell growth inhibition incubated for 48 hrs by SRB method; outline: as §1
# IGROV-1 = test: Anticancer activity against human IGROV-1 cells assessed as cell growth inhibition incubated for 48 hrs by SRB method; outline: as §1
# OVCAR-4 = test: Anticancer activity against human OVCAR-4 cells assessed as cell growth inhibition incubated for 48 hrs by SRB method
# CAKI-1 = test: Anticancer activity against human CAKI-1 cells assessed as cell growth inhibition incubated for 48 hrs by SRB method; outline: as §1
# LOX IMVI = test: Anticancer activity against human LOX IMVI cells assessed as cell growth inhibition incubated for 48 hrs by SRB method
# SR = test: Anticancer activity against human SR cells assessed as cell growth inhibition incubated for 48 hrs by SRB method; outline: as §1
# PC-3 = test: Anticancer activity against human PC-3 cells assessed as cell growth inhibition incubated for 48 hrs by SRB method; outline: as §1
# NCI-H522 = test: Anticancer activity against human NCI-H522 cells assessed as cell growth inhibition incubated for 48 hrs by SRB method
# OVCAR-5 = test: Anticancer activity against human OVCAR-5 cells assessed as cell growth inhibition incubated for 48 hrs by SRB method
# MOLT-4 = test: Anticancer activity against human MOLT-4 assessed as cell growth inhibition incubated for 48 hrs by SRB method
# UO-31 = test: Anticancer activity against human UO-31 cells assessed as cell growth inhibition incubated for 48 hrs by SRB method
# Outline: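 NCI-60 panel, SRB assay. Time-zero plates were TCA-fixed. Compounds came from DMSO stocks and were tested at 100 μM, 10 μM, 1 μM, 0.1 μM and 10 nM for 48 h. Cells were fixed with cold TCA and stained with 0.4% SRB, and the dye was solubilized in 10 mM Tris base with A515 read.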
# A498 = test: Anticancer activity against human A498 cells assessed as cell growth inhibition incubated for 48 hrs by SRB method; outline: as §1
# UACC-257 = test: Anticancer activity against human UACC-257 assessed as cell growth inhibition incubated for 48 hrs by SRB method; outline: as §2
# COLO 205 = test: Anticancer activity against human COLO 205 cells assessed as cell growth inhibition incubated for 48 hrs by SRB method
# ACHN = test: Anticancer activity against human ACHN cells assessed as cell growth inhibition incubated for 48 hrs by SRB method; outline: as §1
# M14 = test: Anticancer activity against human M14 cells assessed as cell growth inhibition incubated for 48 hrs by SRB method; outline: as §1
# SF-295 = test: Anticancer activity against human SF-295 cells assessed as cell growth inhibition incubated for 48 hrs by SRB method; outline: as §1
# RPMI-8226 = test: Anticancer activity against human RPMI-8226 cells assessed as cell growth inhibition incubated for 48 hrs by SRB method
# BT-549 = test: Anticancer activity against human BT-549 cells assessed as cell growth inhibition incubated for 48 hrs by SRB method; outline: as §1
# [1] = Anticancer activity against human HS 578T cells assessed as cell growth inhibition incubated for 48 hrs by SRB method
# MDA-MB-231 = test: Anticancer activity against human MDA-MB-231 cells assessed as cell growth inhibition incubated for 48 hrs by SRB method; outline: as §1
# HCT-116 = test: Anticancer activity against human HCT-116 cells assessed as cell growth inhibition incubated for 48 hrs by SRB method; outline: as §1
# K562 = test: Anticancer activity against human K562 cells assessed as cell growth inhibition incubated for 48 hrs by SRB method
# MCF7 = test: Anticancer activity against human MCF7 cells assessed as cell growth inhibition incubated for 48 hrs by SRB method; outline: as §1
# HCT-15 = test: Anticancer activity against human HCT-15 cells assessed as cell growth inhibition incubated for 48 hrs by SRB method; outline: as §1
# HT-29 = test: Anticancer activity against human HT29 cells assessed as cell growth inhibition incubated for 48 hrs by SRB method; outline: as §1
# NCI-H460 = test: Anticancer activity against human NCI-H460 cells assessed as cell growth inhibition incubated for 48 hrs by SRB method; outline: as §1
# SF-539 = test: Anticancer activity against human SF-539 cells assessed as cell growth inhibition incubated for 48 hrs by SRB method
# A549 = test: Anticancer activity against human A549 cells assessed as cell growth inhibition incubated for 48 hrs by SRB method; outline: as §1
# RXF 393 = test: Anticancer activity against human RXF 393 cells assessed as cell growth inhibition incubated for 48 hrs by SRB method; outline: as §1
smiles,measurement,setting,value
C=C1C(=O)O[C@H]2[C@H]1CC/C(COC(=O)NCCc1ccc(OC)cc1)=C\CC[C@@]1(C)O[C@@H]21,GI50,HCC 2998,2.48 µM
same,GI50,HOP-62,12.2 µM
same,GI50,T47D,13.8 µM
same,GI50,SNB-19,8.65 µM
same,GI50,EKVX,7.45 µM
same,GI50,U-251,11.1 µM
same,GI50,NCI/ADR-RES,2.65 µM
same,GI50,OVCAR-8,3.41 µM
same,GI50,Malme-3M,2.44 µM
same,GI50,DU-145,1.76 µM
same,GI50,SW-620,2.51 µM
same,GI50,NCI-H23,4.34 µM
same,GI50,IGROV-1,2.49 µM
same,GI50,OVCAR-4,2.61 µM
same,GI50,CAKI-1,4.52 µM
same,GI50,LOX IMVI,1.38 µM
same,GI50,SR,2.07 µM
same,GI50,PC-3,2.73 µM
same,GI50,NCI-H522,1.82 µM
same,GI50,OVCAR-5,2.19 µM
same,GI50,MOLT-4,2.61 µM
same,GI50,UO-31,1.55 µM
same,GI50,A498,10 µM
same,GI50,UACC-257,1.47 µM
same,GI50,COLO 205,1.94 µM
same,GI50,ACHN,1.76 µM
same,GI50,M14,1.98 µM
same,GI50,SF-295,13.5 µM
same,GI50,RPMI-8226,2.85 µM
same,GI50,BT-549,2.02 µM
same,GI50,[1],1.89 µM
same,GI50,MDA-MB-231,1.92 µM
same,GI50,HCT-116,1.34 µM
same,GI50,K562,3.08 µM
same,GI50,MCF7,8.08 µM
same,GI50,HCT-15,1.74 µM
same,GI50,HT-29,2.15 µM
same,GI50,NCI-H460,12.2 µM
same,GI50,SF-539,1.79 µM
same,GI50,A549,13.2 µM
same,GI50,RXF 393,1.72 µM
C=C1C(=O)O[C@H]2[C@H]1CC/C(COC(=O)NCc1ccc(OC)cc1)=C\CC[C@@]1(C)O[C@@H]21,GI50,HCC 2998,0.51 µM
same,GI50,HOP-62,4.81 µM
same,GI50,T47D,0.79 µM
same,GI50,SNB-19,0.7 µM
same,GI50,EKVX,1.29 µM
same,GI50,U-251,0.96 µM
same,GI50,NCI/ADR-RES,1.46 µM
same,GI50,OVCAR-8,0.49 µM
same,GI50,Malme-3M,0.2 µM
same,GI50,DU-145,0.16 µM
same,GI50,SW-620,0.22 µM
same,GI50,NCI-H23,0.55 µM
same,GI50,IGROV-1,0.32 µM
same,GI50,OVCAR-4,0.29 µM
same,GI50,CAKI-1,0.72 µM
same,GI50,LOX IMVI,0.27 µM
same,GI50,SR,0.3 µM
same,GI50,PC-3,0.35 µM
same,GI50,NCI-H522,0.17 µM
same,GI50,OVCAR-5,0.28 µM
same,GI50,MOLT-4,0.28 µM
same,GI50,UO-31,0.19 µM
same,GI50,A498,1.79 µM
same,GI50,UACC-257,1.52 µM
same,GI50,COLO 205,0.24 µM
same,GI50,ACHN,0.18 µM
same,GI50,M14,0.19 µM
same,GI50,SF-295,10.8 µM
same,GI50,RPMI-8226,0.26 µM
same,GI50,BT-549,0.62 µM
same,GI50,[1],0.27 µM
same,GI50,MDA-MB-231,0.37 µM
same,GI50,HCT-116,0.19 µM
same,GI50,K562,0.37 µM
same,GI50,MCF7,1.87 µM
same,GI50,HCT-15,0.24 µM
same,GI50,HT-29,0.26 µM
same,GI50,NCI-H460,2.74 µM
same,GI50,SF-539,0.32 µM
same,GI50,A549,2.43 µM
same,GI50,RXF 393,0.27 µM
